ChEMBL document CHEMBL2439956, “Synthesis and biological evaluation of novel formyl-pyrazoles bearing coumarin moiety as potent antimicrobial and antioxidant agents” (2013)
In brackets after ≈: the same amount, converted by molar mass. Activity calls are given as the source filed them. No cut-off for these calls is given here.

Assays:
Aspergillus flavus [1] = test: Antifungal activity against Aspergillus flavus by broth dilution technique; assay type: functional
Method in brief: (§1)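 Broth dilution technique; each MIC (µg/mL) is the mean of three determinations run in triplicate against the bacterial and fungal strains.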

Streptococcus pyogenes [2] = test: Antibacterial activity against Streptococcus pyogenes by broth dilution technique; assay type: functional; method in brief: as §1
[3] = test system: Radical scavenging activity; test: Antioxidant activity assessed as DPPH radical scavenging activity at 50 ug/ml relative to butylated hydroxytoluene; assay type: functional
Method in brief: (§2)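 DPPH radical scavenging assay with BHT as standard antioxidant. Samples were tested at five concentrations (10, 20, 30, 40 and 50 µg/mL) in triplicate, alongside a control at 0 µg/mL. Read-out is % radical scavenging, reported as mean ± SD.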

Pseudomonas aeruginosa = test: Antibacterial activity against Pseudomonas aeruginosa by broth dilution technique; assay type: functional; method in brief: as §1
Candida albicans [4] = test: Antifungal activity against Candida albicans by broth dilution technique; assay type: functional; method in brief: as §1
[5] = test system: Radical scavenging activity; test: Antioxidant activity assessed as DPPH radical scavenging activity at 30 ug/ml relative to butylated hydroxytoluene; assay type: functional; method in brief: as §2
[6] = test system: Radical scavenging activity; test: Antioxidant activity assessed as DPPH radical scavenging activity at 20 ug/ml relative to butylated hydroxytoluene; assay type: functional; method in brief: as §2
Staphylococcus aureus = test: Antibacterial activity against Staphylococcus aureus by broth dilution technique; assay type: functional; method in brief: as §1
[7] = test system: Radical scavenging activity; test: Antioxidant activity assessed as DPPH radical scavenging activity at 40 ug/ml relative to butylated hydroxytoluene; assay type: functional; method in brief: as §2
[8] = test system: Radical scavenging activity; test: Antioxidant activity assessed as DPPH radical scavenging activity at 10 ug/ml relative to butylated hydroxytoluene; assay type: functional; method in brief: as §2
Cryptococcus neoformans = test: Antifungal activity against Cryptococcus neoformans by broth dilution technique; assay type: functional; method in brief: as §1
Escherichia coli [9] = test: Antibacterial activity against Escherichia coli by broth dilution technique; assay type: functional; method in brief: as §1
Aspergillus niger = test: Antifungal activity against Aspergillus niger by broth dilution technique; assay type: functional; method in brief: as §1
Aspergillus flavus [10] = test: Antifungal activity against Aspergillus flavus at 200 ug/ml by broth dilution technique; assay type: functional, organism-based
Candida albicans [11] = test: Antifungal activity against Candida albicans at 200 ug/ml by broth dilution technique; assay type: functional, organism-based
Streptococcus pyogenes [12] = test: Antibacterial activity against Streptococcus pyogenes at 200 ug/ml by broth dilution technique; assay type: functional, organism-based
Escherichia coli [13] = test: Antibacterial activity against Escherichia coli at 200 ug/ml by broth dilution technique; assay type: functional, organism-based

Row | MIC (Aspergillus flavus [1]) | MIC (Streptococcus pyogenes [2]) | MIC (Pseudomonas aeruginosa) | MIC (Candida albicans [4]) | MIC (Staphylococcus aureus) | MIC (Cryptococcus neoformans) | MIC (Escherichia coli [9]) | MIC (Aspergillus niger) | SMILES | Activity [3] | Activity [5] | Activity [6] | Activity [7] | Activity [8] | Activity (Aspergillus flavus [10]) | Activity (Candida albicans [11]) | Activity (Streptococcus pyogenes [12]) | Activity (Escherichia coli [13])
1 | inactive | 75 µg/mL (≈ 172 µM) | 20 µg/mL (≈ 45.8 µM) | inactive | 40 µg/mL (≈ 91.7 µM) | inactive | 40 µg/mL (≈ 91.7 µM) | inactive | Cc1cc(=O)oc2c(-c3nn(-c4ccc([N+](=O)[O-])cc4[N+](=O)[O-])cc3C=O)c(O)ccc12 | 56% | 47.1% | 41.9% | 51.1% | 34.7% |  |  |  | 
2 | 40 µg/mL (≈ 118 µM) | 60 µg/mL (≈ 177 µM) | inactive | 30 µg/mL (≈ 88.7 µM) | 30 µg/mL (≈ 88.7 µM) | 40 µg/mL (≈ 118 µM) | 50 µg/mL (≈ 148 µM) | 50 µg/mL (≈ 148 µM) | COc1ccccc1N/N=C(/C)c1c(O)ccc2c(C)cc(=O)oc12 |  |  |  |  |  |  |  |  | 
3 |  | 50 µg/mL (≈ 139 µM) | 50 µg/mL (≈ 139 µM) |  | 30 µg/mL (≈ 83.2 µM) | 30 µg/mL (≈ 83.2 µM) | 40 µg/mL (≈ 111 µM) | 60 µg/mL (≈ 166 µM) | Cc1ccccc1-n1cc(C=O)c(-c2c(O)ccc3c(C)cc(=O)oc23)n1 | 17.1% | 14.1% | 13.8% | 15.1% | 12.8% | inactive | inactive |  | 
4 | 50 µg/mL (≈ 146 µM) | 50 µg/mL (≈ 146 µM) | 25 µg/mL (≈ 72.9 µM) | 30 µg/mL (≈ 87.5 µM) | 20 µg/mL (≈ 58.3 µM) | 25 µg/mL (≈ 72.9 µM) | 50 µg/mL (≈ 146 µM) | 60 µg/mL (≈ 175 µM) | C/C(=N/Nc1ccc(Cl)cc1)c1c(O)ccc2c(C)cc(=O)oc12 |  |  |  |  |  |  |  |  | 
5 |  | inactive | 50 µg/mL (≈ 144 µM) |  | inactive | 50 µg/mL (≈ 144 µM) | 30 µg/mL (≈ 86.6 µM) | 100 µg/mL (≈ 289 µM) | Cc1cc(=O)oc2c(-c3nn(-c4ccccc4)cc3C=O)c(O)ccc12 | 57.8% | 46.4% | 42.1% | 50.1% | 39.4% | inactive | inactive |  | 
6 |  | 50 µg/mL (≈ 155 µM) | 100 µg/mL (≈ 310 µM) |  | 40 µg/mL (≈ 124 µM) | 40 µg/mL (≈ 124 µM) | 75 µg/mL (≈ 233 µM) | 75 µg/mL (≈ 233 µM) | C/C(=N/Nc1ccccc1C)c1c(O)ccc2c(C)cc(=O)oc12 |  |  |  |  |  | inactive | inactive |  | 
7 | inactive | 75 µg/mL (≈ 188 µM) | inactive | inactive | 50 µg/mL (≈ 126 µM) | inactive | inactive | inactive | C/C(=N/Nc1ccc([N+](=O)[O-])cc1[N+](=O)[O-])c1c(O)ccc2c(C)cc(=O)oc12 |  |  |  |  |  |  |  |  | 
8 | 60 µg/mL (≈ 158 µM) | 35 µg/mL (≈ 91.9 µM) | 15 µg/mL (≈ 39.4 µM) | 25 µg/mL (≈ 65.7 µM) | 15 µg/mL (≈ 39.4 µM) | 15 µg/mL (≈ 39.4 µM) | 30 µg/mL (≈ 78.8 µM) | 40 µg/mL (≈ 105 µM) | Cc1cc(=O)oc2c(-c3nn(-c4ccc(Cl)cc4)cc3C=O)c(O)ccc12 | 69.3% | 58.1% | 53.3% | 63.9% | 48.9% |  |  |  | 
9 | 75 µg/mL (≈ 243 µM) | inactive | 25 µg/mL (≈ 81.1 µM) | 50 µg/mL (≈ 162 µM) | 40 µg/mL (≈ 130 µM) | 50 µg/mL (≈ 162 µM) | inactive | 75 µg/mL (≈ 243 µM) | C/C(=N/Nc1ccccc1)c1c(O)ccc2c(C)cc(=O)oc12 |  |  |  |  |  |  |  | inactive | inactive
10 | 25 µg/mL (≈ 66.4 µM) | 50 µg/mL (≈ 133 µM) | 25 µg/mL (≈ 66.4 µM) | 50 µg/mL (≈ 133 µM) | 30 µg/mL (≈ 79.7 µM) | 25 µg/mL (≈ 66.4 µM) | 75 µg/mL (≈ 199 µM) | 50 µg/mL (≈ 133 µM) | COc1ccccc1-n1cc(C=O)c(-c2c(O)ccc3c(C)cc(=O)oc23)n1 | 17.4% | 13.3% | 12% | 15.6% | 11.1% |  |  |  | 

Row | SMILES | MIC (Aspergillus flavus [1]) | MIC (Streptococcus pyogenes [2]) | MIC (Pseudomonas aeruginosa) | MIC (Candida albicans [4]) | MIC (Staphylococcus aureus) | MIC (Cryptococcus neoformans) | MIC (Escherichia coli [9]) | MIC (Aspergillus niger) | Activity [3] | Activity [5] | Activity [6] | Activity [7] | Activity [8] | Activity (Aspergillus flavus [10]) | Activity (Candida albicans [11]) | Activity (Streptococcus pyogenes [12]) | Activity (Escherichia coli [13])
11 | O=C(O)c1cn(C2CC2)c2cc(N3CCNCC3)c(F)cc2c1=O [CIPROFLOXACIN] |  | 50 µg/mL (≈ 151 µM) |  |  |  |  | 25 µg/mL (≈ 75.4 µM) |  |  |  |  |  |  |  |  |  | 
12 | C[C@@H]1[C@H](O)[C@@H](C)/C=C/C=C/C=C/C=C/C=C/C=C/C=C/[C@H](O[C@@H]2O[C@H](C)[C@@H](O)[C@H](N)[C@@H]2O)C[C@@H]2O[C@](O)(C[C@@H](O)C[C@@H](O)[C@H](O)CC[C@@H](O)C[C@@H](O)CC(=O)O[C@H]1C)C[C@H](O)[C@H]2C(=O)O [AMPHOTERICIN B] | 50 µg/mL (≈ 54.1 µM) |  |  | 25 µg/mL (≈ 27.1 µM) |  | 25 µg/mL (≈ 27.1 µM) |  | 50 µg/mL (≈ 54.1 µM) |  |  |  |  |  |  |  |  | 
